Source: ChEMBL document CHEMBL1126902, “Synthesis, chemical reactivity, and antitumor evaluation of congeners of carmethizole hydrochloride, an experimental "acylated vinylogous carbinolamine" tumor inhibitor” (J Med Chem, 1993)

Legend:
[1] = Change in tumor cell population in ip implanted LOX amelanotic melanoma in mice after administration of compound at 212 mg/kg; format: functional, Mus musculus; conditions: route intraperitoneal
In short: (§1)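 Female CD2F1 mice were implanted ip with ascitic fluid holding ca. 1.7×10^6 LOX cells. Dosing was ip on days 1, 5 and 9, starting 24 h after implantation, by exact body weight, as a solution or suspension in saline plus Tween 80, freshly prepared daily. KE is the net log change in viable tumor cells from start to end of treatment. Bracketed KE assumes Poisson survival, with 60-day survivors tumor-free.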

[2] = Percent increase in life span of dying mice tested in vivo at 212 mg/kg against ip implanted LOX amelanotic melanoma in mice (60-day survivors); format: functional; conditions: Mus musculus, 1440 h, route intraperitoneal
In short: (§2)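 Female CD2F1 mice implanted ip with ascitic fluid carrying ca. 1.7×10^6 LOX amelanotic melanoma cells. Drug given ip on days 1, 5 and 9, starting 24 h after implant, dosed by exact body weight; solutions or suspensions made fresh daily. %ILS is from the median day of death of dying mice versus controls, excluding 60-day survivors.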

[3] = Percent increase in life span of dying mice tested in vivo at 106 mg/kg against ip implanted LOX amelanotic melanoma in mice (60-day survivors); format: functional; conditions: Mus musculus, 1440 h, route intraperitoneal; in short: as §2
[4] = Percent increase in life span of dying mice tested in vivo at 26.5 mg/kg against ip implanted LOX amelanotic melanoma in mice (60-day survivors); format: functional; conditions: Mus musculus, 1440 h, route intraperitoneal; in short: as §2
[5] = Change in tumor cell population in ip implanted LOX amelanotic melanoma in mice after administration of compound at 106 mg/kg; format: functional, Mus musculus; conditions: route intraperitoneal; in short: as §1
[6] = Percent increase in life span of dying mice tested in vivo at 53 mg/kg against ip implanted LOX amelanotic melanoma in mice (60-day survivors); format: functional; conditions: Mus musculus, 1440 h, route intraperitoneal; in short: as §2
[7] = Change in tumor cell population in ip implanted LOX amelanotic melanoma in mice after administration of compound at 53 mg/kg; format: functional, Mus musculus; conditions: route intraperitoneal; in short: as §1
[8] = Change in tumor cell population in ip implanted LOX amelanotic melanoma in mice after administration of compound at 26.5 mg/kg; format: functional, Mus musculus; conditions: route intraperitoneal; in short: as §1
[9] = Change in tumor cell population in ip implanted LOX amelanotic melanoma in mice after administration of compound at 21.75 mg/kg; format: functional, Mus musculus; conditions: route intraperitoneal; in short: as §1
[10] = Percent increase in life span of dying mice tested in vivo at 174 mg/kg against ip implanted LOX amelanotic melanoma in mice (60-day survivors); format: functional; conditions: Mus musculus, 1440 h, route intraperitoneal; in short: as §2
P388 [11] = assay: Change in tumor cell population in ip implanted P388 Leukemia in mice after administration of compound at 21.8 mg/kg; format: functional, Mus musculus; conditions: route intraperitoneal
In short: (§3)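 Female Portage-CD2F1 mice were inoculated ip with ascitic fluid holding ca. 5.2×10^6 P388 cells. Dosing was ip on days 1-5, starting 24 h after inoculation, by average body weight, as a solution or suspension in saline plus Tween 80. KE is the net log change in viable tumor cell population from start to end of the treatment period.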

[12] = Percent increase in life span of dying mice tested in vivo at 21.75 mg/kg against ip implanted LOX amelanotic melanoma in mice (60-day survivors); format: functional; conditions: Mus musculus, 1440 h, route intraperitoneal; in short: as §2
[13] = Change in tumor cell population in ip implanted LOX amelanotic melanoma in mice after administration of compound at 174 mg/kg; format: functional, Mus musculus; conditions: route intraperitoneal; in short: as §1
P388 [14] = assay: Percent increase in life span of dying mice tested in vivo at 43.5 mg/kg against ip implanted P388 Leukemia in mice; format: functional; conditions: Mus musculus, route intraperitoneal
In short: (§4)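 Portage-CD2F1 female mice inoculated ip with ascitic fluid carrying ca. 5.2×10^6 P388 leukemia cells. Drug given ip daily on days 1-5, starting 24 h after inoculation, dosed by average body weight. %ILS is from the median day of death of dying mice versus controls.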

P388 [15] = assay: Percent increase in life span of dying mice tested in vivo at 87 mg/kg against ip implanted P388 Leukemia in mice; format: functional; conditions: Mus musculus, route intraperitoneal
In short: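 Portage-CD2F1 female mice were inoculated ip with ascitic fluid containing ca. 5.2×10^6 P388 leukemia cells. Drug was given ip daily on days 1-5, starting 24 h after inoculation, and dosed by average body weight. %ILS was calculated from the median day of death of dying mice versus controls.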

P388 [16] = assay: Percent increase in life span of dying mice tested in vivo at 10.9 mg/kg against ip implanted P388 Leukemia in mice; format: functional; conditions: Mus musculus, route intraperitoneal; in short: as §4
[17] = Percent increase in life span of dying mice tested in vivo at 87 mg/kg against ip implanted LOX amelanotic melanoma in mice (60-day survivors); format: functional; conditions: Mus musculus, 1440 h, route intraperitoneal
In short: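 Nude CD2F1 female mice were implanted ip with ascitic fluid containing ca. 1.7×10^6 LOX amelanotic melanoma cells. Drug was given ip on days 1, 5 and 9, starting 24 h after implantation, and dosed by exact body weight. Solutions or suspensions were made fresh daily in saline plus Tween 80. %ILS was calculated from the median day of death of dying mice versus controls, excluding 60-day survivors.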

[18] = Change in tumor cell population in ip implanted LOX amelanotic melanoma in mice after administration of compound at 87 mg/kg; format: functional, Mus musculus; conditions: route intraperitoneal; in short: as §1
P388 [19] = assay: Change in tumor cell population in ip implanted P388 Leukemia in mice after administration of compound at 10.9 mg/kg; format: functional, Mus musculus; conditions: route intraperitoneal; in short: as §3
[20] = Change in tumor cell population in ip implanted LOX amelanotic melanoma in mice after administration of compound at 43.5 mg/kg; format: functional, Mus musculus; conditions: route intraperitoneal; in short: as §1
P388 [21] = assay: Change in tumor cell population in ip implanted P388 Leukemia in mice after administration of compound at 87 mg/kg; format: functional, Mus musculus; conditions: route intraperitoneal
In short: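 P388 leukemia: ascitic fluid with ca. 5.2×10^6 cells inoculated ip into Portage-CD₂F₁ female mice. Drug given ip on days 1-5, starting 24 h after inoculation, dosed by average body weight. Vehicle was saline plus Tween 80, as a solution or suspension. KE = net log change in viable tumor cells from start to end of treatment.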

P388 [22] = assay: Change in tumor cell population in ip implanted P388 Leukemia in mice after administration of compound at 43.5 mg/kg; format: functional, Mus musculus; conditions: route intraperitoneal; in short: as §3
[23] = Percent increase in life span of dying mice tested in vivo at 43.5 mg/kg against ip implanted LOX amelanotic melanoma in mice (60-day survivors); format: functional; conditions: Mus musculus, 1440 h, route intraperitoneal; in short: as §2
P388 [24] = assay: Percent increase in life span of dying mice tested in vivo at 21.8 mg/kg against ip implanted P388 Leukemia in mice; format: functional; conditions: Mus musculus, route intraperitoneal; in short: as §4

CNC(=O)OCc1nc(SC2CCCCO2)n(C)c1COC(=O)NC (centres undefined)
KE [1]: 1.3
ILS at 212 mg/kg [2]: 8%
ILS at 106 mg/kg [3]: 15%
ILS at 26.5 mg/kg [4]: 11%
KE [5]: 1
ILS at 53 mg/kg [6]: 15%
KE [7]: 1
KE [8]: 1.2

CCSc1nc(COC(=O)NC)c(COC(=O)NC)n1C
KE [9]: -0.2
ILS at 174 mg/kg [10]: 95%
KE (P388 [11]): -1.3
ILS at 21.75 mg/kg [12]: 44%
KE [13]: -2.5
ILS at 43.5 mg/kg (P388 [14]): 64%
ILS at 87 mg/kg (P388 [15]): 99%
ILS at 10.9 mg/kg (P388 [16]): 47%
ILS at 87 mg/kg [17]: 85%
KE [18]: -2.1
KE (P388 [19]): -0.6
KE [20]: -0.5
KE (P388 [21]): -4.3
KE (P388 [22]): -1.9
ILS at 43.5 mg/kg [23]: 52%
ILS at 21.8 mg/kg (P388 [24]): 56%
